How the values were obtained:
Format in all cases: functional
[1] = Growth inhibition of human HOP92 cells assessed as cell growth at 10^-8 M incubated for 48 hrs by sulforhodamine B assay; details: HOP-92, 48 h, read-out: Activity
[2] = Growth inhibition of human HCC2998 cells assessed as cell growth at 10^-6 M incubated for 48 hrs by sulforhodamine B assay; details: HCC 2998, 48 h, read-out: Activity
Procedure, shortened: (§1)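 Cells seeded at 5,000–40,000/well according to doubling time and preincubated 24 h at 37 °C, 5% CO2. Time-zero plates were TCA-fixed. DMSO concentrate was diluted in medium with 50 µg/ml gentamicin to give five concentrations (10-fold or ½ log steps), then exposed 48 h. Cells were TCA-fixed, stained with 0.4% SRB and read at 515 nm. Percent growth was taken against time-zero and control; GI50, TGI and LC50 derived.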

[3] = Growth inhibition of human HL-60(TB) cells incubated for 48 hrs by sulforhodamine B assay; details: HL-60, 48 h
Procedure, shortened: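 Five-concentration, 48 h SRB screen (10-fold or ½-log dilutions from a 400× DMSO concentrate; 24 h preincubation at 37 °C, 5% CO₂; time-zero plate; A515). GI50 was solved from (Ti−Tz)/(C−Tz)×100 = 50. TGI was taken where Ti = Tz, and LC50 from (Ti−Tz)/[…].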

[4] = Growth inhibition of human BT549 cells assessed as cell growth at 10^-4 M incubated for 48 hrs by sulforhodamine B assay; details: BT-549, 48 h, read-out: Activity
Procedure, shortened: (§2)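 Five-dose assay: five concentrations from 10-fold or ½-log serial dilutions. Cells are plated at 5,000–40,000 per well according to doubling time, grown 24 h, then exposed 48 h at 37 °C, 5% CO₂. Fixed with cold 50% TCA (final addition) for 60 min at 4 °C and stained with 0.4% SRB in 1% acetic acid. Bound dye is solubilized in 10 mM Tris base and read at 515 nm. GI₅₀ is where [(Ti−Tz)/(C−Tz)]×100 = 50, with a time-zero plate as Tz.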

[5] = Growth inhibition of human RPMI8226 cells assessed as cell growth at 10^-6 M incubated for 48 hrs by sulforhodamine B assay; details: RPMI-8226, 48 h, read-out: Activity
HT-29 = assay: Growth inhibition of human HT-29 cells assessed as cell growth at 10^-7 M incubated for 48 hrs by sulforhodamine B assay; details: HT-29, 48 h, read-out: Activity
MDA-MB-468 = assay: Growth inhibition of human MDA-MB-468 cells assessed as cell growth at 10^-8 M incubated for 48 hrs by sulforhodamine B assay; details: MDA-MB-468, 48 h, read-out: Activity
[6] = Growth inhibition of human HCT15 cells assessed as cell growth at 10^-8 M incubated for 48 hrs by sulforhodamine B assay; details: HCT-15, 48 h, read-out: Activity; procedure, shortened: as §1
[7] = Growth inhibition of human OVCAR3 cells assessed as cell growth at 10^-8 M incubated for 48 hrs by sulforhodamine B assay; details: OVCAR-3, 48 h, read-out: Activity
[8] = Growth inhibition of human SF539 cells assessed as cell growth at 10^-4 M incubated for 48 hrs by sulforhodamine B assay; details: SF-539, 48 h, read-out: Activity
[9] = Growth inhibition of human HCT116 cells assessed as cell growth at 10^-5 M incubated for 48 hrs by sulforhodamine B assay; details: HCT-116, 48 h, read-out: Activity; procedure, shortened: as §1
[10] = Growth inhibition of human HCT15 cells assessed as cell growth at 10^-5 M incubated for 48 hrs by sulforhodamine B assay; details: HCT-15, 48 h, read-out: Activity; procedure, shortened: as §1
[11] = Growth inhibition of human COLO205 cells assessed as cell growth at 10^-8 M incubated for 48 hrs by sulforhodamine B assay; details: COLO 205, 48 h, read-out: Activity; procedure, shortened: as §1
NCI-H23 = assay: Growth inhibition of human NCI-H23 cells incubated for 48 hrs by sulforhodamine B assay; details: NCI-H23, 48 h
Procedure, shortened: (§3)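 Cells were plated at 5,000–40,000 per well according to doubling time and preincubated 24 h at 37 °C in 5% CO2; time-zero plates were then TCA-fixed. Five concentrations (10-fold or ½-log dilutions, DMSO stock) were incubated 48 h. Cells were TCA-fixed, stained with 0.4% SRB and read at 515 nm. GI50 was taken where [(Ti−Tz)/(C−Tz)]×100 = 50.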

[12] = Growth inhibition of human SW620 cells assessed as cell growth at 10 uM incubated for 48 hrs by sulforhodamine B assay; details: SW-620, 48 h, read-out: Activity
[13] = Growth inhibition of human RPMI8226 cells assessed as cell growth at 10 uM incubated for 48 hrs by sulforhodamine B assay; details: RPMI-8226, 48 h, read-out: Activity
[14] = Growth inhibition of human SNB19 cells assessed as cell growth at 10^-5 M incubated for 48 hrs by sulforhodamine B assay; details: SNB-19, 48 h, read-out: Activity
[15] = Growth inhibition of human RXF393 cells assessed as cell growth at 10^-6 M incubated for 48 hrs by sulforhodamine B assay; details: RXF 393, 48 h, read-out: Activity
[16] = Growth inhibition of human RXF393 cells assessed as cell growth at 10^-8 M incubated for 48 hrs by sulforhodamine B assay; details: RXF 393, 48 h, read-out: Activity
[17] = Growth inhibition of human SF539 cells incubated for 48 hrs by sulforhodamine B assay; details: SF-539, 48 h; procedure, shortened: as §3
[18] = Growth inhibition of human TK10 cells assessed as cell growth at 10 uM incubated for 48 hrs by sulforhodamine B assay; details: TK-10, 48 h, read-out: Activity
[19] = Growth inhibition of human CNS cancer cells incubated for 48 hrs by sulforhodamine B assay; details: Cancer cell lines; for CC50: read-out: LC50 (the source's name); procedure, shortened: as §2
[20] = Growth inhibition of human COLO205 cells assessed as cell growth at 10^-5 M incubated for 48 hrs by sulforhodamine B assay; details: COLO 205, 48 h, read-out: Activity; procedure, shortened: as §1
[21] = Growth inhibition of human OVCAR4 cells assessed as cell growth at 10 uM incubated for 48 hrs by sulforhodamine B assay; details: OVCAR-4, 48 h, read-out: Activity
[22] = Growth inhibition of human LOXIMVI cells assessed as cell growth at 10 uM incubated for 48 hrs by sulforhodamine B assay; details: LOX IMVI, read-out: Activity
[23] = Growth inhibition of human SKOV3 cells assessed as cell growth at 10^-8 M incubated for 48 hrs by sulforhodamine B assay; details: SK-OV-3, 48 h, read-out: Activity
[24] = read-out: LC50 (the source's name)
[25] = read-out: pLC50 (the source's name) (converted)

SMILES: Clc1ccc(-c2nc(Nc3ccc(-c4nc5ccccc5[nH]4)cc3)nc(N3CCOCC3)n2)cc1
- growth at 0.01 µM [1]: 90%
- growth at 1 µM [2]: 15%
- GI50 ([3]; read-out: GI50): 0.216 µM
- TGI ([3]; read-out: TGI): 0.567 µM
- GI50 ([3]; read-out: pGI50 (converted)): 0.214 µM
- TGI ([3]; read-out: pTGI (converted)): 0.562 µM
- growth at 100 µM [4]: -13%
- growth at 1 µM [5]: -20%
- growth at 0.1 µM (HT-29): 99%
- growth at 0.01 µM (MDA-MB-468): 99%
- growth at 0.01 µM [6]: 96%
- growth at 0.01 µM [7]: 99%
- growth at 100 µM [8]: -38%
- growth at 10 µM [9]: -76%
- growth at 10 µM [10]: -76%
- growth at 0.01 µM [11]: 95%
- GI50 (NCI-H23; read-out: GI50): 1.7 µM
- TGI (NCI-H23; read-out: TGI): 3.66 µM
- GI50 (NCI-H23; read-out: pGI50 (converted)): 1.7 µM
- TGI (NCI-H23; read-out: pTGI (converted)): 3.63 µM
- growth at 10 µM [12]: -74.2%
- growth at 10 µM [13]: -73.4%
- growth at 10 µM [14]: -70%
- growth at 1 µM [15]: -56%
- growth at 0.01 µM [16]: 100%
- GI50 ([17]; read-out: GI50): 0.52 µM
- TGI ([17]; read-out: TGI): 1.83 µM
- GI50 ([17]; read-out: pGI50 (converted)): 0.525 µM
- TGI ([17]; read-out: pTGI (converted)): 1.82 µM
- growth at 10 µM [18]: -94.4%
- GI50 [19]: 0.77 µM
- TGI [19]: 1.92 µM
- CC50 [19]: > 100 µM
- growth at 10 µM [20]: -71%
- growth at 10 µM [21]: -73.9%
- growth at 10 µM [22]: -93%
- growth at 0.01 µM [23]: 101%

SMILES: c1ccc2[nH]c(-c3ccc(Nc4nc(N5CCCCC5)nc(N5CCOCC5)n4)cc3)nc2c1
- growth at 0.01 µM [1]: 92%
- growth at 1 µM [2]: 105%
- GI50 ([3]; read-out: GI50): 2.42 µM
- LC50 ([3]; read-out: LC50): > 100 µM
- TGI ([3]; read-out: TGI): 5.8 µM
- GI50 ([3]; read-out: pGI50 (converted)): 2.4 µM
- LC50 ([3]; read-out: pLC50 (converted)): > 100 µM
- TGI ([3]; read-out: pTGI (converted)): 5.75 µM
- growth at 100 µM [4]: -50%
- growth at 1 µM [5]: 87%
- growth at 0.1 µM (HT-29): 105%
- growth at 0.01 µM (MDA-MB-468): 104%
- growth at 0.01 µM [6]: 95%
- growth at 0.01 µM [7]: 103%
- growth at 100 µM [8]: -76%
- growth at 10 µM [9]: -67%
- growth at 10 µM [10]: -49%
- growth at 0.01 µM [11]: 99%
- GI50 (NCI-H23; read-out: GI50): 3.05 µM
- CC50 (NCI-H23; [24]): > 100 µM
- TGI (NCI-H23; read-out: TGI): 15.7 µM
- GI50 (NCI-H23; read-out: pGI50 (converted)): 3.02 µM
- CC50 (NCI-H23; [25]): > 100 µM
- TGI (NCI-H23; read-out: pTGI (converted)): 15.8 µM
- growth at 10 µM [12]: 5.3%
- growth at 10 µM [13]: 2.47%
- growth at 10 µM [14]: 13%
- growth at 1 µM [15]: 46%
- growth at 0.01 µM [16]: 96%
- GI50 ([17]; read-out: GI50): 2.14 µM
- CC50 [17, 24]: 28.5 µM
- TGI ([17]; read-out: TGI): 5.75 µM
- GI50 ([17]; read-out: pGI50 (converted)): 2.14 µM
- CC50 [17, 25]: 28.2 µM
- TGI ([17]; read-out: pTGI (converted)): 5.75 µM
- growth at 10 µM [18]: 58.8%
- GI50 [19]: 2.54 µM
- TGI [19]: 23.2 µM
- CC50 [19]: 46.6 µM
- growth at 10 µM [20]: -63%
- growth at 10 µM [21]: 61.2%
- growth at 10 µM [22]: -77.1%
- growth at 0.01 µM [23]: 97%

From ChEMBL document CHEMBL3808334, “Synthesis and in vitro evaluation of novel triazine analogues as anticancer agents and their interaction studies with bovine serum albumin” (Eur J Med Chem, 2016)
